Measurements from different studies.
Protocols differ between the studies behind these lines.
Target: 5-hydroxytryptamine receptor 2A (HTR2A, Homo sapiens, UniProt P28223)
Concentration: 10 µM

SMILES | observed | technique | measurement | result
Clc1ccc2c(C3CCN(CCc4c[nH]c5ccccc45)CC3)c[nH]c2c1 | ligand displacement | radioligand | inhibition | 99%
COCCN(CCOC)C(=O)[C@@]12C[C@@H]1[C@@H](n1cnc3c(N)nc(Cl)nc31)[C@H](O)[C@@H]2O | ligand displacement | radioligand | inhibition | 3%
CCc1ccccc1C(=O)Nc1n[nH]c2c(C)c(F)c(C3C(C#N)=C(C)N(C)C(C)=C3C#N)cc12 | ligand displacement |  | inhibition | 14.8%
COCCN(CCOC)C(=O)[C@@]12C[C@@H]1[C@@H](n1cnc3c(NC(C4CC4)C4CC4)nc(Cl)nc31)[C@H](O)[C@@H]2O | ligand displacement | radioligand | inhibition | 0%
COCc1c(-c2cc3cc(C)cc(OC)c3s2)c2c(N)ncnn2c1CN1CCNC(=O)C1 | ligand displacement | radioligand | inhibition | 23%
Nc1c(C(=O)NCc2ccc(C(=O)NCCCC3CCCCC3)cc2)cnn1-c1ccccc1 | ligand displacement |  | inhibition | 23.7%
COc1cc2c3c(c1OC)-c1cc4c(cc1CC3N(C)CC2)OCO4 (racemic) | ligand displacement | radioligand | inhibition | 89.3%
Nc1ncc(-c2nc(N3CCOCC3)nc(N3CCOCC3)n2)c(C(F)F)n1 | cell-free assay | radioligand | remaining signal | 98.1%
CSC[C@@]12C[C@@H]1[C@@H](n1cnc3c(NC(C4CC4)C4CC4)nc(I)nc31)[C@H](O)[C@@H]2O | ligand displacement | radioligand | inhibition | 24%
CCN(CC)CCCC[C@H](NC(=O)[C@H](CC(C)C)NC(=O)[C@H](C)NC(=O)[C@H](Cc1ccccc1)NC(=O)c1ccc(C(C)(C)C)cc1)C(=O)N[C@@H](CO)C(=O)OC | ligand displacement | radioligand | inhibition | 39%
